Compound activity from PubChem.
Most compounds without a hit are left out; they make up all but 27% or so of the library.
CYP2C9 act: increases human cytochrome P450 2C9 activity; P11712; activation factor at 5 µM; recombinant CYP2C9, luciferin-H conversion, luminescence; active compounds read high; factor 1 = untreated enzyme, 0 = blocked; AID 1024; actives 1.4% (n = 96,000);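 active = activation factor of 2 or more for CYP2C9 at a 5 µM dose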;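 also: 0 = sulfaphenazole-blocked wells and 1 = vehicle-only wells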
CYP2C19 inhib: human CYP2C19 inhibition; CYP2C19 Supersomes, luciferin-H EGE luminescence, 30 min; P33261; inhibition, % at 5 µM; actives 21% (n = 96,000);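 active = CYP2C19 inhibition above a set limit at 5 µM in the primary screen, cut at about 50% in these data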;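 also: plate controls were negative control wells for no effect and 2.5 mM tranylcypromine positive control for full effect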
CYP2C19 act: activators of human cytochrome P450 2C19; P33261; recombinant CYP2C19, luciferin-H EGE luminescence; active compounds read high; 0 = fully inhibited enzyme, 1 = untreated enzyme; activation factor at 5 µM; 96,000 tested, under 10 active;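 active = activation factor of at least 2 at 5 µM in the primary screen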;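 also: 0 = wells with 2.5 mM tranylcypromine and 1 = vehicle-only wells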
HIV Rev-RRE inh: disrupts HIV-1 Rev binding to RRE RNA. P05866. Rev peptide-RRE RNA binding, FRET. inhibition, % at 8 µM. actives 0.79% (n = 97,000). AID 704;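 active = inhibition above the screen-wide mean plus 3 SD, cut at about 35% in these data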;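 also: 0% = median DMSO wells and 100% = median Neomycin B control wells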
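assay system = Cy5-tagged RRE RNA duplex with fluorescein-tagged Rev peptide | incubation = 5 + 15 min at 25 °C | also added = labelled Rev peptide | measure = % inhibition of FRET ratio versus controls | benchmarks = DMSO wells as 0% and neomycin B wells as 100% inhibition | measured by = FRET fluorescence readout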
Cav32 inh: blocks human Cav3.2 T-type calcium channel; O95180; Cav3.2-expressing cells, Fluo-4 calcium fluorescence FDSS; active compounds read low; B-score at 10 µM; actives 4% (n = 100,000); AID 449739;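 active = single-dose well whose peak fluorescence ratio is a statistical outlier from its plate by either plate-standardised score or position-corrected B-score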
Target sequence (O95180 whole entry, looked up): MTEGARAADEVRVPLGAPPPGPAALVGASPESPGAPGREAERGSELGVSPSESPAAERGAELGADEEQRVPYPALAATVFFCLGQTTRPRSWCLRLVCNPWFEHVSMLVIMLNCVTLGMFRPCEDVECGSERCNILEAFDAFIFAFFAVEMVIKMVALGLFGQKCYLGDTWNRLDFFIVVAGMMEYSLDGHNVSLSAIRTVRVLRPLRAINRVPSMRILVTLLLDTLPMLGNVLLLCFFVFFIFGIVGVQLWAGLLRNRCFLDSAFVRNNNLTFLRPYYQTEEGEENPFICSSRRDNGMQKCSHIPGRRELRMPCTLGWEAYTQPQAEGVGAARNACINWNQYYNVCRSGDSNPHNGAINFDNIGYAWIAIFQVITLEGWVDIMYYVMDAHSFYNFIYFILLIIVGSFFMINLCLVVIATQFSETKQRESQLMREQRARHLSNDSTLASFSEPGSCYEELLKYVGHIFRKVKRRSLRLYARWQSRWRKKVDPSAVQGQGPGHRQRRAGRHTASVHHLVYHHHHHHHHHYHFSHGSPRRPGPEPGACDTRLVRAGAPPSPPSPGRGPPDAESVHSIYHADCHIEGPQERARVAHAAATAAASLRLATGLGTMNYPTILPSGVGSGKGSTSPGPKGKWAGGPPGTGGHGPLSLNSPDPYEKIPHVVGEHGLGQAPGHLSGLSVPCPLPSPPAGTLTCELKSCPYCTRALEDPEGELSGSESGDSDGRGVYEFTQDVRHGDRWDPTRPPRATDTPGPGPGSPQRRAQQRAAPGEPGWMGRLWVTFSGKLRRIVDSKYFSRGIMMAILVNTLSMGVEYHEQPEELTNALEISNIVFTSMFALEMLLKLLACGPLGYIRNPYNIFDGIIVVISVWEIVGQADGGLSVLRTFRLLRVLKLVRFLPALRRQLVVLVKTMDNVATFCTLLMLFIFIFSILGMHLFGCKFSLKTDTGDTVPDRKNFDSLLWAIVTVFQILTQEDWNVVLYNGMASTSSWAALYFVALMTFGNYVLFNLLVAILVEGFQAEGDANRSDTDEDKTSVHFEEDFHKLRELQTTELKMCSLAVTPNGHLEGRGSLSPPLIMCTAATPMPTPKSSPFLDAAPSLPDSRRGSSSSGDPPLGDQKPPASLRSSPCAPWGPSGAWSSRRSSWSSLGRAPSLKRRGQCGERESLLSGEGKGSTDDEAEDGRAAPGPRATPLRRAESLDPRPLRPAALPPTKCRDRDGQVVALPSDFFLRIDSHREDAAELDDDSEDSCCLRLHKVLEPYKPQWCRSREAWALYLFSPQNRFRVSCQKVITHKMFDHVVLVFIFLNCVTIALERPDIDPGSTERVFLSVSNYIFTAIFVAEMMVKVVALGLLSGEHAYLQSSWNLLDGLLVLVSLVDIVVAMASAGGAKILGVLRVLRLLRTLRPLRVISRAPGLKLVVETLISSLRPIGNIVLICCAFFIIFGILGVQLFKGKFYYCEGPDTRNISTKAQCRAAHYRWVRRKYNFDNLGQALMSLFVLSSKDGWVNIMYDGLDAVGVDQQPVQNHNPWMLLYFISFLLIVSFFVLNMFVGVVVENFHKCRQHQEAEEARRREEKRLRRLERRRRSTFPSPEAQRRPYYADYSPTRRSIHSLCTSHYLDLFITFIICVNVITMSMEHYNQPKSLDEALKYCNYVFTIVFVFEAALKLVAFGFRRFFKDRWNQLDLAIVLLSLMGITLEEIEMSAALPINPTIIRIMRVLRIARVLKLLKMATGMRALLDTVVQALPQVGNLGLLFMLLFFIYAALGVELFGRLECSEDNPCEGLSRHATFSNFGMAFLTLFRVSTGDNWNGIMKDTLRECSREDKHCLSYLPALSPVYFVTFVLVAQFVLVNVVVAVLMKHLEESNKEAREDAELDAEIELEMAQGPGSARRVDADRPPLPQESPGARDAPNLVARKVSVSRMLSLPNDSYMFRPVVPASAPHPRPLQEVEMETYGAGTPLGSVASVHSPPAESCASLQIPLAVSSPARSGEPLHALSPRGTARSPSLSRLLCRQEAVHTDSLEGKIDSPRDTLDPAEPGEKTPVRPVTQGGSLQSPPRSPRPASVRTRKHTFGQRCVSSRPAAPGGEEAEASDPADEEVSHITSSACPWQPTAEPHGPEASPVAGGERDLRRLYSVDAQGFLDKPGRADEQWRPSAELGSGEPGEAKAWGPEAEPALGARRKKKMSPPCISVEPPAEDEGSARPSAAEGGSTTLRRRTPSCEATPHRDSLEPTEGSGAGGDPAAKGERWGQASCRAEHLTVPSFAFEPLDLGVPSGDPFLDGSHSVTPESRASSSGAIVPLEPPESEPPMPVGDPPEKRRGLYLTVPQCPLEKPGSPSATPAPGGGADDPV
CYP2C9 inhib: human CYP2C9 inhibition | CYP2C9 Supersomes, luciferin-H conversion, luminescence | inhibition, % at 5 µM | actives 20% (n = 96,000) | AID 777;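 active = blocking of liver enzyme CYP2C9 beyond about 50% at 5 µM, limit read from the data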
The depositor's hits bear a star; x = not tested or not shown.

SMILES	CYP2C9 act	CYP2C19 inhib	CYP2C19 act	HIV Rev-RRE inh	Cav32 inh	CYP2C9 inhib
CCN(CC)CCOC(=O)c1ccc(N=Cc2c(O)[nH]c(=O)[nH]c2=O)cc1	1.1	-14	1.1	24	-0.03	-12
CN1CCN(Cc2ccc(Br)s2)CC1	1.2	0	1	7	-0.59	-22
COC(=O)C1=C(c2cccc(OC)c2OC)C[C@@H]2CC[C@H]1N2C(=O)NCc1ccc(F)cc1	x	x	x	x	0.028	x
Cc1ccc2nc3c(cc2c1)CC1(C(=O)N(C)C(=O)N(C)C1=O)C1CCCCN31 (stereo not drawn)	0.5	64*	0.4	17	0.11	50*
COC(=O)C1=C(c2cccc(OC)c2OC)C[C@@H]2CC[C@H]1N2C(=O)NCc1cccc2ccccc12	x	x	x	x	-0.68	x
CCOC(=O)C1CCN(/C=C2/C(=O)NC(=O)N(Cc3ccco3)C2=O)CC1	1.1	-8	1.1	x	-0.06	-6
COc1ccc(OC)c(N2C(=O)NC(=O)C(CCc3ccncc3)(CCc3ccncc3)C2=O)c1	x	x	x	4	1.1	x
CCCCn1c(O)c(C(C)=Nc2cccc(C(=O)O)c2)c(=O)[nH]c1=O	1.1	-11	1.1	3	0.051	-10
CCC(C)N1C(=O)NC(=O)C2(Cc3cc(C)ccc3N(C)C2)C1=O (stereo not drawn)	0.3	89*	0.1	x	0.97	70*
O=c1[nH]c(=O)n(CCc2ccccc2)c(O)c1C=NCc1ccc2c(c1)OCO2	0.8	-26	1.3	3	x	25
CN1C(=O)N(C)C(=O)C2(Cc3c(ccc4ccccc34)N(C)C2)C1=O	0.7	66*	0.3	2	0.056	34
Cc1cc(C)nc(-n2c(C)nc3cc(Cl)ccc3c2=O)c1	0.1	41	0.6	-2	0.29	90*
C[C@H]1CCC[C@H](O)CCCCCc2cc(O)cc(O)c2C(=O)O1	0.6	81*	0.2	7	x	44
COc1ccc2c(c1)CC1(CN2C)C(=O)NC(=O)N(c2ccc(C)cc2)C1=O (stereo not drawn)	0.4	14	0.9	4	0.11	62*
COC(=O)c1c(N)n(Cc2ccc(OC)cc2)c2nc3ccccc3nc12	0.3	75*	0.3	x	1.2	71*
O=C(c1ccco1)c1cn(Cc2ccc(Cl)cc2)c2ccccc12	0.1	84*	0.2	22	-2.8	94*
O=C(CNS(=O)(=O)c1cccs1)N1CCC2(CC1)OCCO2	1.1	52*	0.5	2	x	-10
CC1CCC/C=C/C2CC(O)CC2C(O)/C=C/C(=O)O1 (stereo not drawn)	1.1	11	0.9	-1	-1.5	-11
COc1cccc(-n2c(-c3ccoc3)nc3ccccc3c2=O)c1	0.7	23	0.8	6	0.37	33
CCN(c1ccc(C(O)(C(=O)OC)C(F)(F)F)cc1)S(=O)(=O)c1ccc(C)cc1 (stereo not drawn)	0.6	49	0.5	4	-4.9*	45
